Compound activity from PubChem BioAssay.
UCH37 DUB inh: inhibitors of human UCH37 deubiquitinase, primary screen, biochemical, Ub-AMC cleavage, fluorescence; Ubiquitin carboxyl-terminal hydrolase isozyme L5 (Homo sapiens), Q9Y5K5; purified proteasome/UCH37; inhibition, % (concentration not given with the values); actives 0.33% (n = 330,000); AID 588478, 2011;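 active means mean inhibition over replicate wells above about 20%, limit read from the data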
Target sequence (Q9Y5K5 whole entry, looked up): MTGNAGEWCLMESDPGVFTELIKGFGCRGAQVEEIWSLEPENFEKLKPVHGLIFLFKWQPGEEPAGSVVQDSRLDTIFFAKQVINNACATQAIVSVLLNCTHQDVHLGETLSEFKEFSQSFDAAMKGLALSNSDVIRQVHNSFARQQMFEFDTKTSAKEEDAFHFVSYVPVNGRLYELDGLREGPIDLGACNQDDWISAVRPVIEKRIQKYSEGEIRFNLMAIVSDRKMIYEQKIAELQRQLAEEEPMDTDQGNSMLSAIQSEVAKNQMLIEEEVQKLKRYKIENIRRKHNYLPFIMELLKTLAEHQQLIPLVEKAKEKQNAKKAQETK
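Assay system: Proteasome-bound UCH37. Buffer or medium: pH 7.4 Tris-HCl (50 mM) with ovalbumin, ATP-MgCl2, DTT. Incubation: 30 min preincubation with enzyme, 25 min cleavage at room temperature. Measured by: fluorescence, ex 355 nm, em 460 nm. Read-out basis: percent inhibition. Control set: wells without proteasome as full block, compound-free enzyme plus substrate as uninhibited.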
MIN6 prolif-1: inducers of MIN6 beta-cell proliferation, primary screen, ATP luminescence, uHTS; proliferation, % at 10 µM; actives 0.29% (n = 330,000); MIN6 cells proliferation, ATPlite luminescence, 48 h; cells starved in 0.2% serum; 100% = growth in 10% serum; AID 2380, 2010;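 active means compounds whose signal lies at least 3.5 SD above the mean of all wells on their plate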
H9c2 protect: cardioprotection against H2O2-induced cell death, primary screen, uHTS, H9c2 cells, ATPLite luminescence; AID 588492, 2011; H9c2 cardiomyocytes, H2O2 injury protection, 2 h; protection from H2O2 cell death, % at 20 µM; actives 0.63% (n = 360,000);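 active means compounds giving at least 50% protection of heart cells from peroxide-induced death in the single-dose screen, raw or plate-pattern-corrected value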
iPSC survival up: enhancers of single-cell hiPSC survival, primary screen, ATPlite luminescence; 100% = ROCK inhibitor wells, 0% = DMSO; actives 0.044% (n = 360,000); survival enhancement, % at 20 µM; in the data active means survival enhancement above about 18%;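 further: cells exposed to compounds for 16 hours before the ATP read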
CRFBP-R2 block: antagonists of CRF-BP/CRF-R2 complex, primary screen, cell-based, HEK293, calcium dye fluorescence, uHTS. CRF-induced calcium fluorescence. AID 588475, 2011. actives 0.59% (n = 350,000). inhibition, % at 11.8 µM;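 active means inhibition of the ligand-induced calcium signal above about 50% at the single tested concentration, limit read from the data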
CRFR2-BP ag: agonists of CRF-BP/CRF-R2 complex, primary screen, cell-based, HEK293, calcium dye fluorescence, uHTS; calcium dye fluorescence (FLIPR); percent of saturating CRF peptide response; activation, % at 13.2 µM; actives 0.46% (n = 350,000);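 active means activation of at least 50%, plus an integration ratio under a set limit after plate pattern correction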
MIN6 prolif-2: inducers of beta-cell proliferation in MIN6, confirmation, MIN6 cells, mouse; shares compounds with MIN6 prolif-1; ATPlite luminescence, 48 h; cells kept in 0.2% serum; scaled between 0.2% and 10% serum; proliferation increase, % at 50 µM; 920 tested, under 10 active; AID 463095, 2010;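 active means proliferation increase above 40% at any of the four tested concentrations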
A number is an active result; . = inactive; / = no result given. Shown are actives, neighbours in structure and some others; about 2.1% of the full set was active somewhere.

SMILES | UCH37 DUB inh | MIN6 prolif-1 | H9c2 protect | iPSC survival up | CRFBP-R2 block | CRFR2-BP ag | MIN6 prolif-2
CCC(=O)NC(c1ccc(C)cc1)c1cc(Cl)c2cccnc2c1O (stereo not drawn) | . | . | . | . | . | . | /
O=C(NCCN1CCOCC1)c1cc2ccccc2[nH]1 | . | 8.2 | . | . | . | . | .
CCOC(=O)c1c(S(=O)(=O)NCC(=O)Nc2ccccc2OC)c(C)n(C)c1C | . | 12.7 | . | . | . | . | .
O=C(O)/C=C/c1ccc([N+](=O)[O-])o1 | . | . | . | . | . | . | /
C=CCN1C(=O)/C(=C2/Sc3ccccc3N2CCCS(=O)(=O)O)SC1=S | . | 6.4 | . | . | . | . | .
O=C(OCCCc1cc2ccccc2c(=O)o1)N1CCOCC1 | . | 7.8 | . | . | . | . | .
CCCCC(=O)NN=C(C)c1cccc(NC(=O)C2CC2)c1 | . | / | / | / | / | / | /
Cc1ccc(CSc2nnc(-c3ccccn3)n2C)cc1 | . | 7.1 | . | . | . | . | .
CN=c1scc(C)n1N=Cc1ccc(O)cc1O | . | / | / | / | / | / | /
N#Cc1ccc(C=NNC(=O)CCc2ccc(S(=O)(=O)N3CCOCC3)cc2)cc1 | . | / | / | / | / | / | /
COc1ccc(/C=N\NC(=O)CNC(=O)C2COc3ccccc3O2)cc1[N+](=O)[O-] (stereo not drawn) | / | 13.6 | . | . | . | . | .
COCC1CCCCN1C(=O)c1ccc(OC)c(OC2CCN(C(C)C)CC2)c1 (stereo not drawn) | . | 4.8 | . | . | . | . | .
COc1ccc(C)cc1NC(=O)CC(C)=NNC(=O)Cc1cccc2ccccc12 | . | / | / | / | / | / | /
CCOC(=O)c1ccc(NC(=S)N2CCSC2c2ccc(OC)cc2)cc1 (stereo not drawn) | . | . | . | . | . | . | /
COc1ccc(NC(=O)CS(=O)c2ccc(F)cc2)cc1 (stereo not drawn) | . | 12.4 | . | . | . | . | .
COCCn1c(-c2ccc3ccccc3c2)nc2c1c(=O)[nH]c(=O)n2CC(C)C | . | 9.0 | . | . | . | . | .
O=C(NCc1ccco1)C(c1ccco1)N(Cc1cccs1)C(=O)Cn1nnc2ccccc21 (stereo not drawn) | . | 8.0 | . | . | . | . | .
CC(CC(=O)Nc1ccc([N+](=O)[O-])cc1)=NNC(=O)c1ccccc1O | . | / | / | / | / | / | /
O=C1Nc2ccc(S(=O)(=O)N3CCCC3)c3ccc(S(=O)(=O)N4CCCC4)c1c23 | . | 9.2 | . | . | . | . | .
COc1cccc2c1c(NC(=O)Nc1ccc(F)cc1F)nn2C | . | 6.8 | . | . | . | . | .
CS(=O)(=O)N1CCC(C(=O)NCc2ccco2)CC1 | . | 7.7 | . | . | . | . | .
CCc1nc(SCc2ccc(Cl)cc2)n[nH]1 | . | . | . | . | . | . | /
CC1(C)CC(=O)C/C(=N/NC(=O)C2CCN(S(=O)(=O)c3cccs3)CC2)C1 | / | 9.3 | . | . | . | . | .
Cc1nc(-c2ccc3c(c2)OCCCO3)cs1 | . | . | . | . | . | . | /
O=[N+]([O-])c1ccc(N2CCCC2)cc1NC1CC1 | . | 11 | . | . | . | . | .
SMILES | UCH37 DUB inh | MIN6 prolif-1 | H9c2 protect | iPSC survival up | CRFBP-R2 block | CRFR2-BP ag | MIN6 prolif-2
CCOc1ccc2c(c1)C(=NN1C(=O)c3ccccc3C1=O)C(=O)N2 | . | / | / | / | / | / | /
CCOc1ccccc1-c1nc(CN2CCN(C(=O)c3ccco3)CC2)c(C)o1 | . | . | . | . | . | . | /
Cc1cc(C(=O)N2CCN(c3ccc([N+](=O)[O-])cc3)CC2)c(C)o1 | . | . | . | . | . | . | /
CCCCCCN=C1CC(C)(C)CC(=O)/C1=C(\O)CCC | . | / | / | / | / | / | /
COc1cccc(NN=C(C#N)S(=O)(=O)C(C)(C)C)c1 | . | / | / | / | / | / | /
Cn1nccc1C(=O)Oc1ccc(C=NNC(=O)c2ccccc2O)cc1 | . | / | / | / | / | / | /
O=C(CS(=O)(=O)c1ccc(Br)cc1)N1CCOCC1 | . | 11.2 | . | . | . | . | .
ON=C1CCCc2c1nc(-c1ccccc1F)n2O | . | / | / | / | / | / | /
O=C(NN=CC1C(c2ccccc2)C1(Cl)Cl)c1cccc(Cl)c1 (stereo not drawn) | . | / | / | / | / | / | /
Cc1cc2nc(C)c(=O)n(C)c2cc1C | . | 7.3 | . | . | . | . | .
CCC(Cc1ccccc1)NC(=O)C1=C(C)C(=O)OC12CCC(C)CC2 (stereo not drawn) | . | 7.7 | . | . | . | . | .
CC(=O)NN=c1sc2ccccc2n1C | . | / | / | / | / | / | /
Cc1ccc(NS(=O)(=O)c2cccc(C(=O)NN=Cc3c(C)nn(-c4ccccc4)c3N3CCCC3)c2)c(C)c1 | . | / | / | / | / | / | /
Cc1ccc(C)c(NC(=O)CSc2c(C)n[nH]c2C)c1 | . | . | . | . | . | . | /
O=[N+]([O-])c1cc2ccccc2c(O)c1O | / | / | . | . | . | . | /
O=[N+]([O-])c1ccccc1NN=Cc1ccc2c(c1)OCO2 | . | / | / | / | / | / | /
O=C(CSc1ccc2nnc(CCNC(=O)c3ccccc3)n2n1)NCCc1ccccc1 | . | 10.4 | . | . | . | . | .
Cc1nn(-c2ccccc2)c(C)c1C(=O)N1CCN(S(=O)(=O)c2ccccc2)CC1 | . | 11.5 | . | . | . | . | .
CNC(=S)N/N=C/c1ccc(OCC(=O)Nc2c(C)cc(C)cc2C)c(OC)c1 | / | 0.0 | . | . | . | . | .
O=C(O)CC1SC(=NN=Cc2ccccc2O)N(c2ccc(O)cc2)C1=O (stereo not drawn) | . | / | / | / | / | / | /
CCOC(=O)c1c(S(=O)(=O)NCC(=O)Nc2ccc(OC)cc2)c(C)n(C)c1C | . | 12.8 | . | . | . | . | .
CCCOc1ccccc1C1C(C(=O)OC)=CN(C(C)C)C=C1C(=O)OC | . | . | . | . | . | . | /
O=S(=O)(c1cnccc1N1CCN(/N=C/c2ccccc2)CC1)N1CCCCC1 | / | 5.6 | . | . | . | . | .
O=C(c1cc([N+](=O)[O-])ccc1N1CCOCC1)N1CCN(S(=O)(=O)c2ccc(F)cc2)CC1 | / | 11.4 | . | . | . | . | .
CC(=NNC(=O)C(O)(c1ccccc1)c1ccccc1)c1ccc(C)o1 | . | / | / | / | / | / | /
CCOC(=O)c1c(C)[nH]c(C)c1C(=O)COC(=O)[C@@H](NC(=O)c1ccccc1OCC)C(C)C | . | 7.4 | . | . | . | . | .
CC(C)Cn1nc(NC(=O)c2ccco2)c2cc3ccccc3nc21 | . | 6.8 | . | . | . | . | .
